ChEMBL document CHEMBL1133544, “Formaldehyde-induced alkylation of a 2'-aminoglucose rebeccamycin derivative to both A.T and G.C base pairs in DNA” (J Med Chem, 2000)
Several values for one entry are separate records, joined by “and”; a condition that tells them apart may be missing. Equal values may be shown once.

Experiments:
[1] = Delta Tm value ( Tmdrug-DNA )-TmDNA ) was obtained for the covalently cross-linked compound in the absence of formaldehyde using calf thymus DNA.; type: ADME; conditions: cattle
Summary of the method: (§1)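 Drug added to nucleic acid at the stated drug/DNA ratio with no HCHO, in BPE buffer pH 7.0 (6 mM Na2HPO4, 2 mM NaH2PO4, 1 mM EDTA). DNA or polynucleotide at 20 μM nucleotide. Absorbance read at 260 nm while heating 20–100 °C at 1 °C/min. Tm taken as the midpoint of the hyperchromic transition; ΔTm = Tm(drug–DNA) − Tm(DNA). Duplicate determinations at each drug concentration.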

[2] = Delta Tm value ( Tmdrug-DNA )-TmDNA ) was obtained for the covalently cross-linked compound in the presence of formaldehyde using twice of poly(dA-dT) at 0.05 M; type: ADME
Summary of the method: (§2)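 The preformed drug–nucleic acid complex, at the stated drug/DNA ratio, was treated with HCHO before melting. Melting was done in BPE buffer pH 7.0 with 20 μM nucleotide, monitored at 260 nm, heating 20–100 °C at 1 °C/min. Tm is the hyperchromic transition midpoint, and ΔTm is taken relative to free nucleic acid. Each drug concentration was run in duplicate.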

[3] = Delta Tm value ( Tmdrug-DNA )-TmDNA ) was obtained for the covalently cross-linked compound in the presence of formaldehyde using twice of poly(dA-dT) at 0.1 M; type: ADME; summary of the method: as §2
[4] = Delta Tm value ( Tmdrug-DNA )-TmDNA ) was obtained for the covalently cross-linked compound in the presence of formaldehyde using twice of poly(dA-dT) at 0.25 M; type: ADME; summary of the method: as §2
[5] = Delta Tm value ( Tmdrug-DNA )-TmDNA ) was obtained for the covalently cross-linked compound in the presence of formaldehyde using twice of poly(dA-dT) at 0.5 M; type: ADME; summary of the method: as §2
[6] = Delta Tm value ( Tmdrug-DNA )-TmDNA ) was obtained for the covalently cross-linked compound in the presence of formaldehyde using twice of poly(dI-dC) at 0.05 M; type: ADME; summary of the method: as §2
[7] = Delta Tm value (Tm(drug-DNA)-Tm(DNA)) was determined for the covalently cross-linked compound in the presence of formaldehyde using calf thymus DNA at 0.05 M; type: ADME; conditions: cattle; summary of the method: as §2
[8] = Delta Tm value (Tm(drug-DNA)-Tm(DNA)) was determined for the covalently cross-linked compound in the presence of formaldehyde using twice of poly(dI-dC) at 0.25 M; type: ADME; summary of the method: as §2
[9] = Delta Tm value (Tm(drug-DNA)-Tm(DNA)) was obtained for the covalently cross-linked compound in the absence of formaldehyde using twice of poly(dI-dC); type: ADME; summary of the method: as §1
[10] = Delta Tm value (Tm(drug-DNA)-Tm(DNA)) was obtained for the covalently cross-linked compound in the absence of formaldehyde using twice of poly(dI-dC) at 0.05 M; type: ADME; summary of the method: as §1
[11] = Delta Tm value (Tm(drug-DNA)-Tm(DNA)) was obtained for the covalently cross-linked compound in the absence of formaldehyde using twice of poly(dI-dC) at 0.25 M; type: ADME; summary of the method: as §1
Bos taurus [12] = species: Bos taurus; test: Delta Tm value ( Tmdrug-DNA )-TmDNA ) was obtained for the covalently cross-linked compound in the absence of formaldehyde using calf thymus DNA at 0.05 M; type: ADME; conditions: cattle; summary of the method: as §1
Bos taurus [13] = species: Bos taurus; test: Delta Tm value ( Tmdrug-DNA )-TmDNA ) was obtained for the covalently cross-linked compound in the absence of formaldehyde using calf thymus DNA at 0.1 M; type: ADME; conditions: cattle; summary of the method: as §1
Bos taurus [14] = species: Bos taurus; test: Delta Tm value ( Tmdrug-DNA )-TmDNA ) was obtained for the covalently cross-linked compound in the absence of formaldehyde using calf thymus DNA at 0.25 M; type: ADME; conditions: cattle; summary of the method: as §1
Bos taurus [15] = species: Bos taurus; test: Delta Tm value ( Tmdrug-DNA )-TmDNA ) was obtained for the covalently cross-linked compound in the absence of formaldehyde using calf thymus DNA at 0.5 M; type: ADME; conditions: cattle; summary of the method: as §1
Bos taurus [16] = species: Bos taurus; test: Delta Tm value ( Tmdrug-DNA )-TmDNA ) was obtained for the covalently cross-linked compound in the absence of formaldehyde using calf thymus DNA at 1 M; type: ADME; conditions: cattle; summary of the method: as §1
Bos taurus [17] = species: Bos taurus; test: Delta Tm value ( Tmdrug-DNA )-TmDNA ) was obtained for the covalently cross-linked compound in the presence of formaldehyde using calf thymus DNA at 0.1 M; type: ADME; conditions: cattle; summary of the method: as §2
Bos taurus [18] = species: Bos taurus; test: Delta Tm value ( Tmdrug-DNA )-TmDNA ) was obtained for the covalently cross-linked compound in the presence of formaldehyde using calf thymus DNA at 0.25 M; type: ADME; conditions: cattle; summary of the method: as §2
Bos taurus [19] = species: Bos taurus; test: Delta Tm value ( Tmdrug-DNA )-TmDNA ) was obtained for the covalently cross-linked compound in the presence of formaldehyde using calf thymus DNA at 0.5 M; type: ADME; conditions: cattle; summary of the method: as §2
Bos taurus [20] = species: Bos taurus; test: Delta Tm value ( Tmdrug-DNA )-TmDNA ) was obtained for the covalently cross-linked compound in the presence of formaldehyde using calf thymus DNA at 1 M; type: ADME; conditions: cattle; summary of the method: as §2
Bos taurus [21] = species: Bos taurus; test: Delta Tm value ( Tmdrug-DNA )-TmDNA ) was obtained for the covalently cross-linked compound in the presence of formaldehyde using calf thymus DNA.; type: ADME; conditions: cattle; summary of the method: as §2
[22] = Delta Tm value ( Tmdrug-DNA )-TmDNA ) was obtained for the covalently cross-linked compound in the presence of formaldehyde using poly(dA-dC).poly(dG-dT) at 0.05 M; type: ADME; summary of the method: as §2
[23] = Delta Tm value ( Tmdrug-DNA )-TmDNA ) was obtained for the covalently cross-linked compound in the presence of formaldehyde using poly(dA-dC).poly(dG-dT) at 0.1 M; type: ADME; summary of the method: as §2
[24] = Delta Tm value ( Tmdrug-DNA )-TmDNA ) was obtained for the covalently cross-linked compound in the presence of formaldehyde using poly(dA-dC).poly(dG-dT) at 0.25 M; type: ADME; summary of the method: as §2
[25] = Delta Tm value ( Tmdrug-DNA )-TmDNA ) was obtained for the covalently cross-linked compound in the presence of formaldehyde using twice of poly(dA-dT); type: ADME; summary of the method: as §2
[26] = test system: [poly(dA-dT)]2 (synthetic); test: Delta Tm value ( Tmdrug-DNA )-TmDNA ) was obtained for the covalently cross-linked compound in the absence of formaldehyde using twice of poly(dA-dT); conditions: in vivo
[27] = test system: poly(dA-dC)·poly(dG-dT) (synthetic); test: Delta Tm value ( Tmdrug-DNA )-TmDNA ) was obtained for the covalently cross-linked compound in the absence of formaldehyde using poly(dA-dC).poly(dG-dT); conditions: in vitro
[28] = test system: poly(dA-dC)·poly(dG-dT) (synthetic); test: Delta Tm value ( Tmdrug-DNA )-TmDNA ) was obtained for the covalently cross-linked compound in the presence of formaldehyde using poly(dA-dC).poly(dG-dT); conditions: in vitro
[29] = test system: [poly(dA-dT)]2 (synthetic); test: Delta Tm value ( Tmdrug-DNA )-TmDNA ) was obtained for the covalently cross-linked compound in the absence of formaldehyde using twice of poly(dA-dT) at 0.1 M; conditions: in vivo
[30] = test system: [poly(dA-dT)]2 (synthetic); test: Delta Tm value ( Tmdrug-DNA )-TmDNA ) was obtained for the covalently cross-linked compound in the absence of formaldehyde using twice of poly(dA-dT) at 0.05 M; conditions: in vivo
[31] = test system: [poly(dA-dT)]2 (synthetic); test: Delta Tm value ( Tmdrug-DNA )-TmDNA ) was obtained for the covalently cross-linked compound in the absence of formaldehyde using twice of poly(dA-dT) at 0.25 M; conditions: in vivo
[32] = test system: poly(dA-dC)·poly(dG-dT) (synthetic); test: Delta Tm value ( Tmdrug-DNA )-TmDNA ) was obtained for the covalently cross-linked compound in the absence of formaldehyde using poly(dA-dC).poly(dG-dT) at 0.1 M; conditions: in vitro
[33] = test system: poly(dA-dC)·poly(dG-dT) (synthetic); test: Delta Tm value ( Tmdrug-DNA )-TmDNA ) was obtained for the covalently cross-linked compound in the absence of formaldehyde using poly(dA-dC).poly(dG-dT) at 0.05 M; conditions: in vitro
[34] = test system: poly(dA-dC)·poly(dG-dT) (synthetic); test: Delta Tm value ( Tmdrug-DNA )-TmDNA ) was obtained for the covalently cross-linked compound in the absence of formaldehyde using poly(dA-dC).poly(dG-dT) at 0.25 M; conditions: in vitro

Compound: COC1C(CO)OC(n2c3ccccc3c3c4c(c5c6ccccc6[nH]c5c32)C(=O)N(N)C4=O)C(N)C1O (centres undefined)
- Delta Tm [1]: 0 °C
- Delta Tm [2]: 5.9 °C
- Delta Tm [3]: 11.9 °C
- Delta Tm [4]: 31 °C
- Delta Tm [5]: 50.8 °C
- Delta Tm [6]: 3.1 °C
- Delta Tm [7]: 6 °C
- Delta Tm [8]: 10 °C
- Delta Tm [9]: 0 °C and -1 °C
- Delta Tm [10]: 2 °C
- Delta Tm [11]: 8.9 °C
- Delta Tm (Bos taurus [12]): 2 °C
- Delta Tm (Bos taurus [13]): 4 °C
- Delta Tm (Bos taurus [14]): 6.7 °C
- Delta Tm (Bos taurus [15]): 6.5 °C
- Delta Tm (Bos taurus [16]): 6.7 °C
- Delta Tm (Bos taurus [17]): 11.9 °C
- Delta Tm (Bos taurus [18]): 22.3 °C
- Delta Tm (Bos taurus [19]): 26.2 °C
- Delta Tm (Bos taurus [20]): 28.7 °C
- Delta Tm (Bos taurus [21]): 0 °C
- Delta Tm [22]: 6.7 °C
- Delta Tm [23]: 12.4 °C
- Delta Tm [24]: 21.2 °C
- Delta Tm [25]: 0 °C
- Delta Tm [26]: 0 °C
- Delta Tm [27]: 0 °C
- Delta Tm [28]: -2 °C
- Delta Tm [29]: 3 °C
- Delta Tm [30]: 2 °C
- Delta Tm [31]: 4.8 °C
- Delta Tm [32]: 1.8 °C
- Delta Tm [33]: 1 °C
- Delta Tm [34]: 2.9 °C
